Measured values as given in ChEMBL document CHEMBL2439973, “Discovery of VU0409106: A negative allosteric modulator of mGlu5 with activity in a mouse model of anxiety” (Bioorg Med Chem Lett, 2013).
Calls of active or inactive are those of the source.

Experiments:
[1] = biological target: Metabotropic glutamate receptor 2 (Rattus norvegicus) (UniProt P31421); experiment: Allosteric modulation of rat mGlu2 receptor expressed in HEK293 cells coexpressing G protein-activated inward rectifier potassium channel assessed as effect on glutamate-induced thallium flux at 10 uM; assay type: cell-based
[2] = biological target: 5-hydroxytryptamine receptor 3A (Homo sapiens) (UniProt P46098); experiment: Displacement of [3H]-GR-65630 from human recombinant 5-HT3 receptor expressed in HEK293 cells at 10 uM relative to control; assay type: cell-based
Outline: (§1)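 Tested once at 10 μM in a commercial radioligand binding panel of 68 GPCRs, ion channels, kinases and transporters. Activity is given as displacement of each radioligand relative to control.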

[3] = biological target: Alpha-1D adrenergic receptor (Homo sapiens) (UniProt P25100); experiment: Displacement of [3H]-Prazosin from human recombinant adrenergic alpha1D receptor expressed in HEK293 cells at 10 uM relative to control; assay type: cell-based
[4] = biological target: Mu-type opioid receptor (Homo sapiens) (UniProt P35372); experiment: Displacement of [3H]-Diprenorphine from human recombinant mu opioid receptor expressed in CHO-K1 cells at 10 uM relative to control; assay type: cell-based; outline: as §1
[5] = species on record: Rattus norvegicus; experiment: Displacement of [3H]-Nitrendipine from L-type calcium channel dihydropyridine binding site in rat cerebral cortex at 10 uM relative to control; assay type: tissue-based; outline: as §1
[6] = biological target: T1, Glutamate NMDA receptor (Rattus norvegicus) (UniProt P35439+Q00959+Q00960+Q00961+Q62645+Q8VHN2+Q9R1M7); experiment: Displacement of [3H]-TCP from NMDA receptor phencyclidine binding site in rat cerebral cortex at 10 uM relative to control; assay type: tissue-based
[7] = species on record: Rattus norvegicus; experiment: Displacement of [3H]-Idazoxan from central-type imidazoline I2 receptor in rat cerebral cortex at 10 uM relative to control; assay type: tissue-based; outline: as §1
[8] = biological target: Metabotropic glutamate receptor 7 (Rattus norvegicus) (UniProt P35400); experiment: Allosteric modulation of rat mGlu7 receptor expressed in HEK293 cells coexpressing G protein-activated inward rectifier potassium channel assessed as effect on L-AP4-induced thallium flux at 10 uM; assay type: cell-based
[9] = system: Brain; experiment: Fraction unbound in mouse brain homogenates by equilibrium dialysis technique; assay type: ADME, tissue-based; settings: brain homogenate
[10] = biological target: Delta-type opioid receptor (Homo sapiens) (UniProt P41143); experiment: Displacement of [3H]-Naltrindole from human recombinant delta opioid receptor expressed in HEK293 cells at 10 uM relative to control; assay type: cell-based; outline: as §1
[11] = system: Brain; experiment: Tmax in CD-1 mouse brain at 10 mg/kg, ip by LC-MS/MS analysis; assay type: ADME, organism-based; design: dose 10 mg/kg, route intraperitoneal; settings: in vivo
[12] = biological target: D(1A) dopamine receptor (Homo sapiens) (UniProt P21728); experiment: Displacement of [3H]-SCH-23390 from human recombinant dopamine D1 receptor expressed in CHO cells at 10 uM relative to control; assay type: cell-based
[13] = biological target: T1, Glutamate NMDA receptor (Rattus norvegicus); experiment: Displacement of [3H]-CGP-39653 from NMDA receptor agonist binding site in rat cerebral cortex at 10 uM relative to control; assay type: tissue-based; outline: as §1
[14] = biological target: Metabotropic glutamate receptor 6 (Rattus norvegicus) (UniProt P35349); experiment: Allosteric modulation of rat mGlu6 receptor expressed in HEK293 cells coexpressing G protein-activated inward rectifier potassium channel assessed as effect on glutamate-induced thallium flux at 10 uM; assay type: cell-based
[15] = biological target: Gamma-aminobutyric acid type B receptor subunit 1 (Homo sapiens) (UniProt Q9UBS5); experiment: Displacement of [3H]-CGP-54626 from human recombinant GABAB1A receptor expressed in CHO cells at 10 uM relative to control; assay type: cell-based; outline: as §1
[16] = biological target: Platelet-activating factor receptor (Homo sapiens) (UniProt P25105); experiment: Displacement of [3H]-PAF from platelet activating factor receptor in human platelets at 10 uM relative to control; outline: as §1
[17] = biological target: Muscarinic acetylcholine receptor M1 (Homo sapiens) (UniProt P11229); experiment: Displacement of [3H]-N-Methylscopolamine from human recombinant muscarinic M1 receptor expressed in CHO-K1 cells at 10 uM relative to control; assay type: cell-based; outline: as §1
[18] = system: Plasma; experiment: Tmax in CD-1 mouse plasma at 10 mg/kg, ip by LC-MS/MS analysis; assay type: ADME, organism-based; design: dose 10 mg/kg, route intraperitoneal; settings: in vivo
[19] = biological target: Cysteinyl leukotriene receptor 1 (Homo sapiens) (UniProt Q9Y271); experiment: Displacement of [3H]-LTD4 from human recombinant leukotriene cysteinyl CysLT1 receptor expressed in CHO-K1 cells at 10 uM relative to control; assay type: cell-based; outline: as §1
[20] = species on record: Rattus norvegicus; experiment: Displacement of [3H]-Flunitrazepam from central-type GABAA receptor flunitrazepam binding site in cerebellum-less rat brain homogenate at 10 uM relative to control; assay type: tissue-based; outline: as §1
[21] = biological target: Metabotropic glutamate receptor 8 (Rattus norvegicus) (UniProt P70579); experiment: Allosteric modulation of rat mGlu8 receptor expressed in HEK293 cells coexpressing G protein-activated inward rectifier potassium channel assessed as effect on glutamate-induced thallium flux at 10 uM; assay type: cell-based
[22] = species on record: Rattus norvegicus; experiment: Displacement of [3H]-Kainic acid from kainate receptor in cerebellum-less rat brain homogenate at 10 uM relative to control; assay type: tissue-based; outline: as §1
[23] = biological target: Alpha-1A adrenergic receptor (Rattus norvegicus) (UniProt P43140); experiment: Displacement of [3H]-Prazosin from adrenergic alpha1A receptor in rat submaxillary gland at 10 uM relative to control; assay type: tissue-based
[24] = biological target: Substance-P receptor (Homo sapiens) (UniProt P25103); experiment: Displacement of [3H]-Substance P from human recombinant tachykinin NK1 receptor expressed in CHO cells at 10 uM relative to control; assay type: cell-based
[25] = biological target: 5-hydroxytryptamine receptor 1A (Homo sapiens) (UniProt P08908); experiment: Displacement of [3H]-8-OH-DPAT from human recombinant 5-HT1A receptor expressed in CHO-K1 cells at 10 uM relative to control; assay type: cell-based; outline: as §1
[26] = biological target: Neuropeptide Y receptor type 2 (Homo sapiens) (UniProt P49146); experiment: Displacement of [125I]-Peptide YY from neuropeptide Y Y2 receptor in human KAN-TS cells at 10 uM relative to control; assay type: cell-based; outline: as §1
[27] = biological target: D(2) dopamine receptor (Homo sapiens) (UniProt P14416); experiment: Displacement of [3H]-Spiperone from human recombinant dopamine D2S receptor expressed in CHO cells at 10 uM relative to control; assay type: cell-based
[28] = system: Brain; experiment: AUC in CD-1 mouse brain at 10 mg/kg, ip by LC-MS/MS analysis; assay type: ADME, organism-based; design: dose 10 mg/kg, route intraperitoneal; settings: in vivo
[29] = biological target: Adenosine receptor A2a (Homo sapiens) (UniProt P29274); experiment: Displacement of [3H]-CGS-21680 from human recombinant adenosine A2A receptor expressed in HEK293 cells at 10 uM relative to control; assay type: cell-based; outline: as §1
[30] = biological target: L-type calcium channel, benzothiazepine binding site (Rattus norvegicus, UniProt P22002+P27732+Q02485); experiment: Displacement of [3H]-Diltiazem from L-Type calcium channel benzothiazepine binding site in rat brain at 10 uM relative to control; assay type: tissue-based; settings: probe [3H]-Diltiazem
[31] = biological target: Androgen receptor (Homo sapiens) (UniProt P10275); experiment: Displacement of [3H]-Methyltrienolone from androgen receptor in human LNCAP cells at 10 uM relative to control; assay type: cell-based; outline: as §1
[32] = biological target: Histamine H3 receptor (Homo sapiens) (UniProt Q9Y5N1); experiment: Displacement of [3H]-N(-)-alpha-Methylhistamine from human recombinant histamine H3 receptor expressed in CHO-K1 cells at 10 uM relative to control; assay type: cell-based; outline: as §1

Platelet-activating factor receptor (Homo sapiens), sequence (P25105 whole entry): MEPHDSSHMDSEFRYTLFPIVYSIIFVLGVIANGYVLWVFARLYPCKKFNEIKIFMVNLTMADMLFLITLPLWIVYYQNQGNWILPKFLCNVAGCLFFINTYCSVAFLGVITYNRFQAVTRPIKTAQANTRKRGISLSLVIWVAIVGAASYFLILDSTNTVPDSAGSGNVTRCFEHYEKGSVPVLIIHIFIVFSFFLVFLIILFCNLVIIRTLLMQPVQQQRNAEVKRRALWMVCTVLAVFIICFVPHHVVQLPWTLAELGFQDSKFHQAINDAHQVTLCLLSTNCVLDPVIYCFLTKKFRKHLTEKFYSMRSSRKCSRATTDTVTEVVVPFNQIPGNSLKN
Alpha-1A adrenergic receptor (Rattus norvegicus), sequence (P43140 whole entry): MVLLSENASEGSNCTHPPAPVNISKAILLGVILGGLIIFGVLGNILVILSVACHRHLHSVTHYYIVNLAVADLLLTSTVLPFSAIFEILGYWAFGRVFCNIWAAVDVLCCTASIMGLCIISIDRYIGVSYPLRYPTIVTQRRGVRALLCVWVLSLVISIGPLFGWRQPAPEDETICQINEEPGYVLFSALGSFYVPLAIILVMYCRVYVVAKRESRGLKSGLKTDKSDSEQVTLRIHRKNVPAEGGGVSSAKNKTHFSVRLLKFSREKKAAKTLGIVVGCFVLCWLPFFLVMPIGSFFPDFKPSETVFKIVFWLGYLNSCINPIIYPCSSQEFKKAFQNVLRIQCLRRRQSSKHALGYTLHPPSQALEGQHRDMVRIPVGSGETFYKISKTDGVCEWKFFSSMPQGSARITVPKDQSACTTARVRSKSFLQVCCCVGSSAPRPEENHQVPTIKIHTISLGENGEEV
D(2) dopamine receptor (Homo sapiens), sequence (P14416 whole entry): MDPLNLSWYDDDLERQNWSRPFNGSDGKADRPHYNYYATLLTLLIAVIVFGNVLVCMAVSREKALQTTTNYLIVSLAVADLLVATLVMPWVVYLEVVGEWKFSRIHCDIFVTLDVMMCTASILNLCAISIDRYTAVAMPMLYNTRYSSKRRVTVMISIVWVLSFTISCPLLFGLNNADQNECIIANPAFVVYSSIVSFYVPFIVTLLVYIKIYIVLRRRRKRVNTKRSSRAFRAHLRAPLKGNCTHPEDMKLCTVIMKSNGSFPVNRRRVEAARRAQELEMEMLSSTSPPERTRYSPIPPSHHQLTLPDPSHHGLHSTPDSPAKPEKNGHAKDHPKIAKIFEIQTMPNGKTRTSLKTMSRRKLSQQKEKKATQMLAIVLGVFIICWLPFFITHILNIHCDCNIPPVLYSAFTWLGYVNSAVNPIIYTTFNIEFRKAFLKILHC
5-hydroxytryptamine receptor 1A (Homo sapiens), sequence (P08908 whole entry): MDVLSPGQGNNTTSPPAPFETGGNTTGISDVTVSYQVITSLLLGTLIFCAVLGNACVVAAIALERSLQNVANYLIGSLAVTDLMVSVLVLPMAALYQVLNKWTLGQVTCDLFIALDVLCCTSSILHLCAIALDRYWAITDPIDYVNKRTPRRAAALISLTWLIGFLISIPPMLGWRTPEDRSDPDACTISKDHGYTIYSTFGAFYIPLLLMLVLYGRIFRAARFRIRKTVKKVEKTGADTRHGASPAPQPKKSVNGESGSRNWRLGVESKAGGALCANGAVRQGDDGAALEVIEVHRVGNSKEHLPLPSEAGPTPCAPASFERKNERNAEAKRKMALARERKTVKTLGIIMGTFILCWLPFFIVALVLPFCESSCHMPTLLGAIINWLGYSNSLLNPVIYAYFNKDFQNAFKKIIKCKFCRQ
Adenosine receptor A2a (Homo sapiens), sequence (P29274 whole entry): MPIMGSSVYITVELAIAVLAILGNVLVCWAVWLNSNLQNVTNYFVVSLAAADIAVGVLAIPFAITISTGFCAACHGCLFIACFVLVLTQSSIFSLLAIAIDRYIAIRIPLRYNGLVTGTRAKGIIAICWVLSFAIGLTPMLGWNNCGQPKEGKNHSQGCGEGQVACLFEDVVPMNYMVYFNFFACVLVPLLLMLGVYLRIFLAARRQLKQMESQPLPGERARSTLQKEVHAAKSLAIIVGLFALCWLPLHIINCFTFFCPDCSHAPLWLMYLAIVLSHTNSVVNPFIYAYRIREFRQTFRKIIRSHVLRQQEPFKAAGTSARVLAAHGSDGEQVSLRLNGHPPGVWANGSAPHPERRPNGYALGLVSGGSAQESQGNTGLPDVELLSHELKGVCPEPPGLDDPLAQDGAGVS
Gamma-aminobutyric acid type B receptor subunit 1 (Homo sapiens), sequence (Q9UBS5 whole entry): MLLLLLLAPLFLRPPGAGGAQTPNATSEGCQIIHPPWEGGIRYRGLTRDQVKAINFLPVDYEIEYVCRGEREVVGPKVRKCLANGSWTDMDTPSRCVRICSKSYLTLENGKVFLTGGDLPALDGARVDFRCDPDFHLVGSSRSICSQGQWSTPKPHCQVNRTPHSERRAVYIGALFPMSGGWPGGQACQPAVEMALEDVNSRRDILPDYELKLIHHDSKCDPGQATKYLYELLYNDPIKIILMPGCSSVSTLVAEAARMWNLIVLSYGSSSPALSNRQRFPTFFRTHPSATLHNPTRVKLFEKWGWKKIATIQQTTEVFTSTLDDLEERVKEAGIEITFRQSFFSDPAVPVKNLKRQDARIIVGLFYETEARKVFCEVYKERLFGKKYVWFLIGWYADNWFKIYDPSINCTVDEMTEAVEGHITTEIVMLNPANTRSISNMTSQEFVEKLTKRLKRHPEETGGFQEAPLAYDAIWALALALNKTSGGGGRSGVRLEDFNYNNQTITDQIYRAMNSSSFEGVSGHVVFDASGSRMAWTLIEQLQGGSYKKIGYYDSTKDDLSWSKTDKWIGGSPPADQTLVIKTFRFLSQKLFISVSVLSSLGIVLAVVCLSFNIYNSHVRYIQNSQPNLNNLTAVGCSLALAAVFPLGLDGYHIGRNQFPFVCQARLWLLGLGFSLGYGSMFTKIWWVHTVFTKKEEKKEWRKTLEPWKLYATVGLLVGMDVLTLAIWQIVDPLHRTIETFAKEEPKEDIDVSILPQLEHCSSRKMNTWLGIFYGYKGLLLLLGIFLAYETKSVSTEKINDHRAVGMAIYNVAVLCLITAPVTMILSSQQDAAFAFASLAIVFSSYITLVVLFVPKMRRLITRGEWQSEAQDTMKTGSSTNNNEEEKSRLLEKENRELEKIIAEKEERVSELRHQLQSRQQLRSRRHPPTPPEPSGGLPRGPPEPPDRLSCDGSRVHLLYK
Metabotropic glutamate receptor 2 (Rattus norvegicus), sequence (P31421 19-872 limits assumed): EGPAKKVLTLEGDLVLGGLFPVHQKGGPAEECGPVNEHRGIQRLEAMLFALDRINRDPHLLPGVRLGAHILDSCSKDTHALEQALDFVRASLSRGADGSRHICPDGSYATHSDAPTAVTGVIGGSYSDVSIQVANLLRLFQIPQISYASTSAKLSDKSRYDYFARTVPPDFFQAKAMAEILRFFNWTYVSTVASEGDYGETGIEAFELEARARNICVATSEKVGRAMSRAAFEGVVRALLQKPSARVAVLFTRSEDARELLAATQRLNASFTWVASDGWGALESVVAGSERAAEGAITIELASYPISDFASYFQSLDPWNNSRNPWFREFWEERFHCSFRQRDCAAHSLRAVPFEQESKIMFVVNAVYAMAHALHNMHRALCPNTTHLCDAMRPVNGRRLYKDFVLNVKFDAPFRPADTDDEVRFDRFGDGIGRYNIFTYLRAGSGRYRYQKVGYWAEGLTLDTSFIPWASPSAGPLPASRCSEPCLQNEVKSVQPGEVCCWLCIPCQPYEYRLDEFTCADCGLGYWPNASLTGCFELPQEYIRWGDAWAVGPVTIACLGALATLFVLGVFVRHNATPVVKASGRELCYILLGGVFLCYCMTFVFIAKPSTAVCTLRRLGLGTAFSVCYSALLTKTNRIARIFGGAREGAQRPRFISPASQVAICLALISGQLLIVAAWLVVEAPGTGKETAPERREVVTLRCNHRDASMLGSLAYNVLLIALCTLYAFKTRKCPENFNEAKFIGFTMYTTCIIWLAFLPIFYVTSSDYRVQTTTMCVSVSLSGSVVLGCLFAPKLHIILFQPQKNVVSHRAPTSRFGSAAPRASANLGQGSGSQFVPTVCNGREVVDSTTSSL
5-hydroxytryptamine receptor 3A (Homo sapiens), sequence (P46098 whole entry): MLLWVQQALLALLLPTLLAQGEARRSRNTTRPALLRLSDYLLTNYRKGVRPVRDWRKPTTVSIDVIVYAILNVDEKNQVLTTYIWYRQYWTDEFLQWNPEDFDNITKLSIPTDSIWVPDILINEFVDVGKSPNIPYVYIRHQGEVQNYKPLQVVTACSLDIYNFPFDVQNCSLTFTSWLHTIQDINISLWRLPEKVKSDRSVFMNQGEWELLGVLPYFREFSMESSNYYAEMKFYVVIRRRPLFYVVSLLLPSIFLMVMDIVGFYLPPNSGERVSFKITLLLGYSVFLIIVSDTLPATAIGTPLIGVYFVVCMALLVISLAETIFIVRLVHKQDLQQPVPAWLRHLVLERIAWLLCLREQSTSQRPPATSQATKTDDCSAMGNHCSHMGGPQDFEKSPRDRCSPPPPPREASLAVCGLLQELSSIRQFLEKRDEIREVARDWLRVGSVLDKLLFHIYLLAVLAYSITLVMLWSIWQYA
Delta-type opioid receptor (Homo sapiens), sequence (P41143 whole entry): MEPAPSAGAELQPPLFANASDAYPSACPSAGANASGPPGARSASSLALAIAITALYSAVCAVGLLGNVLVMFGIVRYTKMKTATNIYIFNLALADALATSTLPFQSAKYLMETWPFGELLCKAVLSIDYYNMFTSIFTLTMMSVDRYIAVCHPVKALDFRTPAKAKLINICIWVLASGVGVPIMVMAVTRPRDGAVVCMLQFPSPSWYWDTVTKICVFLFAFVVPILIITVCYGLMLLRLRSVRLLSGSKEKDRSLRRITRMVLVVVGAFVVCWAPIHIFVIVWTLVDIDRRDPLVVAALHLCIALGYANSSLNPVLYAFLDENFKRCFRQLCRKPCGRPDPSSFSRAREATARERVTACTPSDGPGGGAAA

Cc1csc(NC(=O)c2cc(F)cc(Oc3cncnc3)c2)n1
inactive: Activity [1] | Activity [8] | Activity [14] | Activity [21]
696 ng·h/g: AUC [28]
> 35%: inhibition [2] | inhibition [3] | inhibition [4] | inhibition [5] | inhibition [6] | inhibition [7] | inhibition [10] | inhibition [12] | inhibition [13] | inhibition [15] | inhibition [16] | inhibition [17] | inhibition [19] | inhibition [20] | inhibition [22] | inhibition [23] | inhibition [24] | inhibition [25] | inhibition [26] | inhibition [27] | inhibition [29] | inhibition at 10 µM [30] | inhibition [31] | inhibition [32]
15 min: Tmax [11] | Tmax [18]
0.082: Fu [9]
